This excerpt belongs to a sample that is enriched for hits.
Insulin prom act: activators of insulin promoter-driven GFP, primary screen, imaging, TRM-6 cells, eGFP reporter, cell count. hit rate 0.81% among 130,000. plate-scaled: unstimulated 0, stimulated control 100. activation, % at 2 µM. AID 1296, 2008;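 active means activation at 2 µM above a set limit, confirmed on inspection of the cell images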;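 further: share of cells whose green reporter signal exceeds an intensity cutoff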
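System: human fetal islet-derived TRM-6 cells with tamoxifen-inducible insulin promoter–eGFP reporter; input: seeding density of 1,000 cells per well; buffer or medium: Low-glucose (5.5 mM) medium with tamoxifen; incubation: compound exposure 48 h, 37 °C; measured by: high-content imaging of fixed cells with Hoechst nuclear stain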
Hits are given with their value.

Screening COc1ccc(-c2sc(NC(C)=O)nc2-c2ccccc2)cc1 returned Insulin prom act inactive.
For COc1ccc[nH]c1=O the results were Insulin prom act 154.5.
CN(C)c1ccc(/C=N/N2C(=N)N(c3ccccc3)C(=S)C2=Nc2ccccc2)cc1 was read as Insulin prom act inactive.
Screening N#Cc1c(NC(=S)NC(=O)c2ccccc2)sc2c1CCN(CCc1ccccc1)C2 returned Insulin prom act 270.
Screening Cc1cc(Cl)c(OCCN2C(=O)NC(C)(C)C2=O)c(Br)c1 returned Insulin prom act 538.
Screening Cc1ccc(-c2nnc(C)c(N3CCOCC3)n2)cc1 returned Insulin prom act inactive.
`COC(=O)c1c(NC(=O)c2nn(C)cc2Cl)sc2c1CCCC2` gave Insulin prom act inactive.
For Cc1occc1C(=O)NN1C(=O)C2C3CCC(O3)C2C1=O (configuration not stated) the results were Insulin prom act inactive.
COc1ccc(C2N(Cc3ccccc3)CCN2Cc2ccccc2)cc1[N+](=O)[O-] was read as Insulin prom act inactive.
Screening Cc1ccc(S(=O)(=O)N(C)C)cc1NC(=O)COC(=O)/C(=C/c1ccc(F)cc1)c1cccs1 returned Insulin prom act inactive.
CC(=O)c1cn(CC(=O)NCc2ccc3c(c2)OCO3)c2ccccc12 was read as Insulin prom act inactive.
`O=C(NN1C(=O)c2cc(Br)ccc2NC1c1cc(Br)cc(Br)c1O)c1ccncc1` (configuration not stated) gave Insulin prom act inactive.
`COC(=O)c1c(C)oc2ccc(NS(=O)(=O)c3cc(OC)ccc3OC)cc12` gave Insulin prom act inactive.
`O=C(CNc1cc(S(=O)(=O)N2CCCC2)ccc1OCC(F)(F)F)Nc1cccc(C(F)(F)F)c1` gave Insulin prom act inactive.
Screening CCOc1nc(NC(=O)NS(=O)(=O)Oc2cccc(Cl)c2)nc(-c2ccccc2)n1 returned Insulin prom act inactive.
CNS(=O)(=O)c1ccc(OC)c(-c2nnc3c4ccccc4c(C)nn23)c1 was read as Insulin prom act inactive.
Screening Cc1occc1C(=O)N/N=C/c1cnn(C)c1C returned Insulin prom act inactive.
For COc1ccc(/C=N/OCC(=O)N(Cc2ccc(OC)cc2)c2ccccc2C(=O)O)cc1 the results were Insulin prom act inactive.
Screening CCOCC(=O)Nc1cc(C(=O)OC)cc(C(=O)OC)c1 returned Insulin prom act inactive.
`CCn1c(Cc2ccccc2)nnc1SCC(=O)Nc1ccc2c(c1)OCCO2` gave Insulin prom act inactive.
Screening Cc1ccc(N2CC(C(N)=O)CC2=O)cc1C (configuration not stated) returned Insulin prom act 543.
`CC(C)NS(=O)(=O)c1ccc(NC(=O)NC2CCCCC2)cc1` gave Insulin prom act inactive.
For CCCC(=O)Nc1ccc(C(=O)Nc2nnc(COCC)s2)cc1 the results were Insulin prom act 408.
For COC(=O)C1=C(C)NC(=S)NC1c1ccc(-c2ccccc2C(=O)OC)o1 (configuration not stated) the results were Insulin prom act 429.
`COc1ccc(C2(C)NC(=O)N(CC(=O)Nc3ccc4c(c3)OCO4)C2=O)cc1OC` (configuration not stated) gave Insulin prom act inactive.
Screening Cc1ccnc(NC(=O)CCC(=O)N(CC(=O)NCc2ccccc2)Cc2cccs2)c1 returned Insulin prom act inactive.
Cc1ccc(S(=O)(=O)NNC(=O)C2Cc3c(ccc4ccccc34)O2)cc1 (configuration not stated) was read as Insulin prom act inactive.
CCCn1c(SCC(=O)N2c3ccc(F)cc3CCC2C)nnc1-c1ccccn1 (configuration not stated) was read as Insulin prom act inactive.
Screening CN1CCC(Oc2ccccc2Sc2ccccc2)CC1 returned Insulin prom act inactive.
Screening CCOC(=O)C1CCN(C(=O)Cc2cccs2)CC1 returned Insulin prom act inactive.
Oc1ccc(CN2CCN(Cc3ccccc3)CC2)c2cccnc12 was read as Insulin prom act inactive.
`O=C(c1ccccc1)c1c2c(cc3sc4ccccc4[n+]13)-c1cccc3cccc-2c13` gave Insulin prom act 233.
`COc1ccccc1-n1c(COc2ccccc2-c2ccccc2)nnc1SCC(=O)c1c(N)n(C)c(=O)n(C)c1=O` gave Insulin prom act inactive.
For COc1ccc(OC)c(NC(=O)C2CCCN(S(=O)(=O)c3cccc4nsnc34)C2)c1 (configuration not stated) the results were Insulin prom act inactive.
For C=CCn1c(SCC(=O)Nc2sccc2C#N)nc2sc(C)c(C)c2c1=O the results were Insulin prom act inactive.
For Cc1nn(C)cc1/C=C(/C#N)C(N)=O the results were Insulin prom act inactive.
Nc1cccc(-c2ccc(CO)o2)c1 was read as Insulin prom act inactive.
Screening Cc1ccc(/C=C/C(=O)NCCc2c[nH]c3ccccc23)o1 returned Insulin prom act 467.
For CC(C)(C)N(C(=O)Cn1nnc(-c2ccc(F)cc2)n1)C(C(=O)NC1CCCC1)c1ccncc1 (configuration not stated) the results were Insulin prom act inactive.
Screening Nn1c(SCC(=O)NC(=O)Nc2ccc3c(c2)OCCO3)nnc1C1CC1 returned Insulin prom act inactive.
`COc1ccc(F)cc1S(=O)(=O)N1CCCN(S(=O)(=O)c2cc(F)ccc2OC)CC1` gave Insulin prom act inactive.
Screening CCC(=O)Nc1ccc(Cl)c(NC(=O)c2ccc(Br)o2)c1 returned Insulin prom act inactive.
CCOCc1nnc(NC(=O)c2ccco2)s1 was read as Insulin prom act inactive.
For C=CCSc1nn2c(=O)c3ccccc3nc2s1 the results were Insulin prom act 130.
CCCCOc1ccc(C2C3CN(C(=O)OCC)CC=C3C(C#N)=C(N)C2(C#N)C#N)cc1OC (configuration not stated) was read as Insulin prom act inactive.
Cn1nnnc1SCC(=O)Nc1ccccn1 was read as Insulin prom act 93.
For CN1CCN(C(c2ccccc2)c2nnnn2Cc2ccccc2)CC1 (configuration not stated) the results were Insulin prom act inactive.
Cc1ccc(CC2SC(=O)NC2=O)cc1Cl (configuration not stated) was read as Insulin prom act inactive.
`COc1ccc(/C=C(/NC(=O)c2ccco2)C(=O)N2CCCC2=O)cc1` gave Insulin prom act inactive.
`Cc1ccc(-c2n[nH]c(=S)n2-c2ccccc2)cc1` gave Insulin prom act 484.6.
`COc1ccc(/C=C/C(=O)NCCSCc2ccco2)cc1` gave Insulin prom act inactive.
Screening COc1ccc(C(=O)NC(=S)N2CCN(C)CC2)cc1Br returned Insulin prom act inactive.
Screening CCCCc1ccc(C2C(C#N)=C(N)SC(N)=C2C#N)s1 returned Insulin prom act 275.0.
CC(C)(C)C(=O)Nc1cc(C(F)(F)F)ccc1N1CCOCC1 was read as Insulin prom act inactive.
`Cc1c2ccccc2nc2c(F)c(NCCO)c(F)c(F)c12` gave Insulin prom act inactive.
For CS(=O)(=O)N1CCN(C(=O)c2cc(-c3ccccc3)nc3ccccc23)CC1 the results were Insulin prom act inactive.
Screening CCOc1ccc(NC(=O)Nc2cc(C)ccc2F)cc1 returned Insulin prom act inactive.
For Cc1ccccc1NC(=O)C1CCN(S(=O)(=O)c2cccs2)CC1 the results were Insulin prom act inactive.
Cc1nn(Cc2ccc(Cl)cc2Cl)c(C)c1NC(=O)Cn1nc([N+](=O)[O-])c(Cl)c1C was read as Insulin prom act 650.

Screens deposited in PubChem by Columbia University Molecular Screening Center.
